Source: paper PMC7701984 (Journal of medicinal chemistry, 2019)
Marks after values point to notes of the source that are not given here. Blank lines part the entries; values can stand above or below the compound they belong to.

Tests used:
BTN3A1 BFI(R499A) = BTN3A1 BFI(R499A) (Homo sapiens, UniProt O00481, R499A); experiment: GDP-BODIPY fluorescence polarization competitive binding assay, BFI; conditions: n ≥ 3
BTN3A1 BFI(R442A) = BTN3A1 BFI(R442A) (Homo sapiens, UniProt O00481, R442A); experiment: as above; conditions: n ≥ 3
BTN3A1 BFI(R442A), sequence (O00481 272-513 R442A limits assumed): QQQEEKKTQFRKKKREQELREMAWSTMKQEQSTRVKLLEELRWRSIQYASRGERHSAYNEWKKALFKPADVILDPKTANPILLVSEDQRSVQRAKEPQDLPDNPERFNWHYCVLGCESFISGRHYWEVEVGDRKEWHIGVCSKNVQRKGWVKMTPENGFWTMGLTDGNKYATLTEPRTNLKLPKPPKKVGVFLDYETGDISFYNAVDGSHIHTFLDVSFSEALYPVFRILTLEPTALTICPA

BTN3A1 BFI(M424A) = BTN3A1 BFI(M424A) (Homo sapiens, UniProt O00481, M424A); experiment: as above; conditions: n ≥ 3, ambiguous, approximate slope estimated by GraphPad
BTN3A1 BFI(M424A), sequence (O00481 272-513 M424A limits assumed): as the sequence (O00481 272-513 R442A limits assumed) above, with M153A, A171R counted along it

wt-BFI domain of BTN3A1 = wt-BFI domain of BTN3A1 (Homo sapiens, UniProt O00481); experiment: GDP-BODIPY fluorescence polarization competitive binding assay, wt-BFI; conditions: n ≥ 3
wt-BFI domain of BTN3A1, sequence (O00481 272-513 limits assumed): as the sequence (O00481 272-513 R442A limits assumed) above, with A171R counted along it

BFI = conditions: read-out: ITC Kd for BFI; previous ITC experiments; cited from earlier work
Vγ9Vδ2 T cells [1] = experiment: Vγ9Vδ2 T cell proliferation assay; assay type: cell-based, human; conditions: for T cell expansion above non-stimulated baseline: positive controls at 0.1 μM; for signs of Vγ9Vδ2 T cell stimulation: proliferation assay, Supplemental Figure S1C–D
BTN3A1 BFI(R448A) = BTN3A1 BFI(R448A) (Homo sapiens, UniProt O00481, R448A); experiment: GDP-BODIPY fluorescence polarization competitive binding assay, BFI; conditions: n ≥ 3
BTN3A1 BFI(R448A), sequence (O00481 272-513 R448A limits assumed): as the sequence (O00481 272-513 R442A limits assumed) above, with A171R, R177A counted along it

BTN3A1 BFI(W421A) = BTN3A1 BFI(W421A) (Homo sapiens, UniProt O00481, W421A); experiment: as above; conditions: n ≥ 3
BTN3A1 BFI(W421A), sequence (O00481 272-513 W421A limits assumed): as the sequence (O00481 272-513 R442A limits assumed) above, with W150A, A171R counted along it

[2] = system: Human PBMCs containing naïve Vγ9Vδ2 T cells; experiment: IFN-γ production of PBMCs by ELISA; assay type: cell-based; conditions: for EC50: Homo sapiens, PBMC, 48 h, read-out: IFN-γ EC50 (μM) with 95% CI
BTN3A1 = conditions: previously reported ITC experiments; no reference given; cited from earlier work
Vγ9Vδ2 T cells [3] = conditions: read-out: Proliferation EC50 (μM) with 95% CI; footnote a; ref Hsiao 2014; cited from earlier work
[4] = system: peripheral blood mononuclear cells (PBMCs); experiment: Ligand uptake: disappearance of prodrug from media incubated with PBMCs; assay type: in vitro ADME; conditions: 10 μM with PBMCs, 24 hours, 37 °C
Summary of the method: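 PBMCs at 1,000,000 cells/mL in T cell media were incubated at 37 °C with test prodrug at 10 μM final, or with media alone. Samples were taken at 0, 6, 24 and 48 h and spun. The supernatant was mixed with acetonitrile, re-spun and stored at −20 °C. UPLC-MS used a C18 column with a 25–80% acetonitrile gradient over 8 min. The integrated molecular-ion signal was expressed relative to t = 0.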

[5] = dose-response, 48 hours, concentration not given

BTN3A1 BFI(R499A), sequence (O00481 272-513 R499A limits assumed): as the sequence (O00481 272-513 R442A limits assumed) above, with A171R, R228A counted along it

Probe displacement (mP) range with 95% CI (BTN3A1 BFI(R499A)): 55.0 (21 – 78) ^* mP | Probe displacement (mP) range with 95% CI (BTN3A1 BFI(R442A)): 19.4 (13 – 26) mP | Probe displacement (mP) range with 95% CI (BTN3A1 BFI(M424A)): 59.1^a (38 – 81) ^* mP | Probe displacement (mP) range with 95% CI (wt-BFI domain of BTN3A1): 30.6 (25 – 36) mP | Probe displacement (mP) range with 95% CI (BTN3A1 BFI(R448A)): 26.2 (12 – 40) mP | Probe displacement (mP) range with 95% CI (BTN3A1 BFI(W421A)): 56.7 (40 – 73) ^* mP
SMILES: C/C(=C\COP(=O)(O)OP(=O)(O)O)CO [Compound 1, (E)-4-hydroxy-3-methyl-but-2-enyl diphosphate]
Kd (BFI): 2.36 µM | T cell expansion above non-stimulated baseline (Vγ9Vδ2 T cells [1]): significantly expanded T cells

SMILES: O=P(O)(O)C(O)(Cn1ccnc1)P(=O)(O)O [Compound 4, zoledronate]
stimulation of IFN-γ production [2, 5]: Neither zoledronate (4) nor sodium diphosphate stimulated IFN-γ production

SMILES: C/C(=C\CCP(=O)(O)O)CO [Compound 5]
ITC dissociation constant (Kd) (BTN3A1): not calculable | EC50 (Vγ9Vδ2 T cells [3]): 4 µM

parent ion detected in media relative to t = 0 [4]: less than 1%
SMILES: C/C(=C\CCP(=O)(OCOC(=O)C(C)(C)C)OCOC(=O)C(C)(C)C)CO [Compound 6]
T cell expansion above non-stimulated baseline (Vγ9Vδ2 T cells [1]): significantly expanded T cells

SMILES: C/C(=C\CCP(=O)(O)CP(=O)(O)O)CO [Compound 7]
stimulation of IFN-γ production at 100 μM ([2]; 100 μM, 48 hours): did stimulate IFN-γ production | EC50 [2]: > 100 µM

SMILES: C/C(=C\CCP(=O)(CP(=O)(OCOC(=O)C(C)(C)C)OCOC(=O)C(C)(C)C)OCOC(=O)C(C)(C)C)CO (centres unmarked) [Compound 8]
IFN-γ potency of prodrug 8 relative to its salt 7 [2]: 100 times | EC50 [2]: > 1 µM

parent ion detected in media relative to t = 0 [4]: less than 1%
SMILES: C/C(=C\CCCCP(=O)(OCOC(=O)C(C)(C)C)OCOC(=O)C(C)(C)C)CO [Compound 11, (E)-(((7-hydroxy-6-methylhept-5-en-1-yl)phosphoryl)bis(oxy))bis(methylene) bis(2,2-dimethylpropanoate)]
stimulation of IFN-γ production ([2]; concentrations up to 100 μM, 48 hours): did not stimulate | stimulation of T cell proliferation (Vγ9Vδ2 T cells [1]; concentrations up to 100 μM): neither prodrug 11 nor salt 10 (Supplemental Figure S1B) stimulated T cell proliferation

SMILES: CC(C)=CCCCCP(=O)(OCOC(=O)C(C)(C)C)OCOC(=O)C(C)(C)C [Compound 14, (((6-Methylhept-5-en-1-yl)phosphoryl)bis(oxy))bis(methylene) bis(2,2-dimethylpropanoate)]
signs of Vγ9Vδ2 T cell stimulation (Vγ9Vδ2 T cells [1]): neither intermediate 14 nor 15 displayed signs of Vγ9Vδ2 T cell stimulation

SMILES: COP(=O)(CCCC/C=C(\C)CO)OC [Compound 15, Dimethyl (E)-(7-hydroxy-6-methylhept-5-en-1-yl) phosphonate]
signs of Vγ9Vδ2 T cell stimulation (Vγ9Vδ2 T cells [1]): neither intermediate 14 nor 15 displayed signs of Vγ9Vδ2 T cell stimulation

SMILES: O=P([O-])([O-])OP(=O)([O-])[O-].[Na+].[Na+].[Na+].[Na+] [NaPP, sodium diphosphate]
stimulation of IFN-γ production [2, 5]: Neither zoledronate (4) nor sodium diphosphate stimulated IFN-γ production
